# Source: ChEMBL document CHEMBL1134345, “Coumarin and chromen-4-one analogues as tautomerase inhibitors of macrophage migration inhibitory factor: discovery and X-ray crystallography” (J Med Chem, 2001)
# Target: T1, Macrophage migration inhibitory factor (Homo sapiens, UniProt P14174)
# T1 sequence (P14174 whole entry): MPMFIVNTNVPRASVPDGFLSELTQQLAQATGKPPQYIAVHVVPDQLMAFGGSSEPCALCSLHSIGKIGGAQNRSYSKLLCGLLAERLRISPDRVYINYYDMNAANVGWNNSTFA
# Test: Inhibitory activity against tautomerase macrophage migration inhibitory factor (MIF)
# In short: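 Recombinant human MIF at 4 ug/mL final, in sodium phosphate buffer pH 6.0. Inhibitors were added in DMSO (1% v/v final). The reaction was started with freshly made D-dopachrome (D-DOPA oxidized with periodate, 1:2) at 0.25–0.5 mM. The A475 decrease was followed for 10 min. Initial rates were corrected for the uncatalyzed rate without MIF. Ki came from three-dimensional nonlinear regression.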
Ki [µM],IC50 [µM],SMILES
2.6,–,O=C(O)/C=C/c1ccc(O)cc1F
–,17.4,CCCCCCS [HEXANETHIOL]
3.1,–,Cc1csc(-c2cc3ccc(O)cc3oc2=O)n1
1.6,–,O=C(COC(=O)c1cc2ccccc2oc1=O)c1ccccc1
2.1,–,Cc1nc(-c2cc3ccc(O)cc3oc2=O)cs1
6.2,–,CN(C)c1ccc(/C=C2\C(=O)Oc3ccccc3C2=O)cc1
0.47,–,O=c1oc2cc(O)ccc2cc1-c1ccccc1
4.3,–,CC(=O)c1cc2ccc(O)cc2oc1=O
0.55,–,NC(=S)c1cc2ccc(O)cc2oc1=O
5.8,–,CCOC(=O)CC(=O)c1cc2ccc(O)cc2oc1=O
–,3300,CCCCCCSC[C@H](NC(=O)CC[C@H](N)C(=O)O)C(=O)NCC(=O)O
0.28,–,O=c1oc2ccccc2cc1-c1csc(-c2cc3ccc(O)cc3oc2=O)n1
1.5,–,O=c1oc2cc(O)ccc2cc1-c1nc(-c2ccc3c(c2)OCO3)cs1

SMILES,Ki [µM],IC50 [µM]
N#Cc1cc2ccc(O)cc2oc1=O,2.9,–

# Target: T1, Macrophage migration inhibitory factor
# Test: Binding activity towards the active site of macrophage migration inhibitory factor (MIF)
row,Kd [µM],SMILES
1,2500,CCCCCCSC[C@H](NC(=O)CC[C@H](N)C(=O)O)C(=O)NCC(=O)O
